Results reported in ChEMBL document CHEMBL3232844, “Synthesis and structure activity relationships of schweinfurthin indoles” (2014).

Legend:
Type in all cases: functional
[1] = system: MDA-MB-435; test: Cytotoxicity against human MDA-MB-435 cells
Procedure, shortened: (§1)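 Tested in a 60-cell-line human tumor panel screen; the read-out is growth inhibition, reported as GI50 for each cell line.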

[2] = system: 786-0; test: Cytotoxicity against human 786-0 cells; procedure, shortened: as §1
[3] = system: HOP-62; test: Cytotoxicity against human HOP62 cells; procedure, shortened: as §1
[4] = system: CCRF-CEM; test: Cytotoxicity against human CCRF-CEM cells
[5] = system: RXF 393; test: Cytotoxicity against human RXF393 cells; procedure, shortened: as §1
[6] = system: LOX IMVI; test: Cytotoxicity against human LOXIMVI cells; procedure, shortened: as §1
[7] = Cytotoxicity against human HCT15 cells; procedure, shortened: as §1
[8] = system: CAKI-1; test: Cytotoxicity against human Caki1 cells; procedure, shortened: as §1
[9] = system: SF-295; test: Cytotoxicity against human SF295 cells; procedure, shortened: as §1
[10] = system: IGROV-1; test: Cytotoxicity against human IGROV1 cells; procedure, shortened: as §1
[11] = Cytotoxicity against human NCI-ADR-RES cells; procedure, shortened: as §1
[12] = system: TK-10; test: Cytotoxicity against human TK10 cells
Procedure, shortened: (§2)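 Cell line run as part of the 60-cell-line screening panel; growth inhibition was reported as a GI50 for each line.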

[13] = system: M14; test: Cytotoxicity against human M14 cells; procedure, shortened: as §1
[14] = system: HT-29; test: Cytotoxicity against human HT-29 cells; procedure, shortened: as §1
[15] = Cytotoxicity against human UO31 cells; procedure, shortened: as §2
[16] = system: HCC 2998; test: Cytotoxicity against human HCC2998 cells; procedure, shortened: as §1
[17] = system: SK-OV-3; test: Cytotoxicity against human SKOV3 cells; procedure, shortened: as §1
[18] = system: A498; test: Cytotoxicity against human A498 cells; procedure, shortened: as §1
[19] = system: NCI-H322M; test: Cytotoxicity against human NCI-H322M cells; procedure, shortened: as §1
[20] = system: KM12; test: Cytotoxicity against human KM12 cells; procedure, shortened: as §1
[21] = system: K562; test: Cytotoxicity against human K562 cells; procedure, shortened: as §1
[22] = system: SNB-75; test: Cytotoxicity against human SNB75 cells; procedure, shortened: as §2
[23] = system: NCI-H23; test: Cytotoxicity against human NCI-H23 cells; procedure, shortened: as §1
[24] = system: BT-549; test: Cytotoxicity against human BT549 cells; procedure, shortened: as §1
[25] = system: SF-268; test: Cytotoxicity against human SF268 cells; procedure, shortened: as §1
[26] = system: SR; test: Cytotoxicity against human SR cells; procedure, shortened: as §2
[27] = system: A549; test: Cytotoxicity against human A549 cells; procedure, shortened: as §1
[28] = Cytotoxicity against human UACC62 cells; details: UACC-62, read-out: pLC50 (the source's name) (converted); procedure, shortened: as §2
[29] = system: MDA-MB-231; test: Cytotoxicity against human MDA-MB-231 cells; procedure, shortened: as §1
[30] = system: SN12C; test: Cytotoxicity against human SN12C cells; procedure, shortened: as §1
[31] = system: ACHN; test: Cytotoxicity against human ACHN cells; procedure, shortened: as §1
[32] = system: DU-145; test: Cytotoxicity against human DU145 cells; procedure, shortened: as §1
[33] = system: MDA-MB-468; test: Cytotoxicity against human MDA-MB-468 cells; procedure, shortened: as §1
[34] = system: HL-60(TB); test: Cytotoxicity against human HL-60(TB) cells
Procedure, shortened: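 Tested within the NCI 60-cell-line screen, with GI50 as the read-out. Values are the average of two independent experiments. The lowest concentration tested was 10 nM.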

[35] = Cytotoxicity against human OVCAR8 cells; procedure, shortened: as §1
[36] = system: SNB-19; test: Cytotoxicity against human SNB19 cells; procedure, shortened: as §1
[37] = Cytotoxicity against human OVCAR4 cells; procedure, shortened: as §1
[38] = system: HCT-116; test: Cytotoxicity against human HCT116 cells; procedure, shortened: as §1
[39] = system: SK-MEL-2; test: Cytotoxicity against human SK-MEL-2 cells; procedure, shortened: as §1
[40] = system: NCI-H226; test: Cytotoxicity against human NCI-H226 cells; procedure, shortened: as §1
[41] = system: SF-539; test: Cytotoxicity against human SF539 cells; procedure, shortened: as §1
[42] = system: COLO 205; test: Cytotoxicity against human COLO205 cells; procedure, shortened: as §1
[43] = Cytotoxicity against human UACC257 cells; procedure, shortened: as §2
[44] = read-out: pLC50 (the source's name) (converted)

Structure (SMILES): COc1cc(/C=C/c2cc(O)c3c(c2)C[C@@H]2C(C)(C)[C@H](O)CC[C@@]2(C)O3)cc2c1ccn2C
- GI50 [1]: 0.389 µM
- CC50 [1, 44]: 61.7 µM
- TGI ([1]; read-out: pTGI (converted)): 9.12 µM
- GI50 [2]: 0.0275 µM
- LC50 (concentration killing 50% of cells) [2]: 7.94 µM
- TGI ([2]; read-out: pTGI (converted)): 1.7 µM
- GI50 [3]: 0.0759 µM
- CC50 [3, 44]: 26.9 µM
- TGI ([3]; read-out: pTGI (converted)): 4.68 µM
- GI50 [4]: 0.0537 µM
- CC50 [4, 44]: 89.1 µM
- TGI ([4]; read-out: pTGI (converted)): 12.3 µM
- GI50 [5]: 0.00891 µM
- LC50 [5]: 27.5 µM
- TGI ([5]; read-out: pTGI (converted)): 1.58 µM
- GI50 [6]: 0.123 µM
- CC50 [6, 44]: 26.9 µM
- TGI ([6]; read-out: pTGI (converted)): 4.57 µM
- GI50 ([7]; HCT-15): 2.95 µM
- CC50 ([7]; HCT-15, read-out: pLC50 (the source's name) (converted)): 33.9 µM
- TGI ([7]; HCT-15, read-out: pTGI (converted)): 6.76 µM
- GI50 [8]: 0.479 µM
- LC50 [8]: 89.1 µM
- TGI ([8]; read-out: pTGI (converted)): 9.12 µM
- GI50 ([9]; read-out: GI50): < 0.012 µM
- GI50 ([9]; read-out: pGI50 (converted)): 0.0209 µM
- CC50 [9, 44]: 1.95 µM
- TGI ([9]; read-out: pTGI (converted)): 0.0437 µM
- GI50 [10]: 10.7 µM
- CC50 [10, 44]: 89.1 µM
- TGI ([10]; read-out: pTGI (converted)): 25.7 µM
- GI50 [11]: 9.55 µM
- CC50 [11, 44]: 89.1 µM
- TGI ([11]; read-out: pTGI (converted)): 46.8 µM
- GI50 [12]: 9.77 µM
- LC50 [12]: 63.1 µM
- TGI ([12]; read-out: pTGI (converted)): 25.1 µM
- GI50 [13]: 0.759 µM
- CC50 [13, 44]: 7.08 µM
- TGI ([13]; read-out: pTGI (converted)): 1.26 µM
- GI50 [14]: 6.03 µM
- CC50 [14, 44]: 41.7 µM
- TGI ([14]; read-out: pTGI (converted)): 15.1 µM
- GI50 ([15]; UO-31): 0.0813 µM
- LC50 ([15]; UO-31): 32.4 µM
- TGI ([15]; UO-31, read-out: pTGI (converted)): 2.95 µM
- GI50 [16]: 0.214 µM
- CC50 [16, 44]: 45.7 µM
- TGI ([16]; read-out: pTGI (converted)): 18.6 µM
- LC50 [17]: 89.1 µM
- TGI ([17]; read-out: pTGI (converted)): 35.5 µM
- GI50 [18]: 0.0437 µM
- CC50 [18, 44]: 53.7 µM
- TGI ([18]; read-out: pTGI (converted)): 9.33 µM
- GI50 [19]: 13.2 µM
- CC50 [19, 44]: 60.3 µM
- TGI ([19]; read-out: pTGI (converted)): 28.2 µM
- GI50 [20]: 0.295 µM
- CC50 [20, 44]: 44.7 µM
- TGI ([20]; read-out: pTGI (converted)): 18.6 µM
- GI50 [21]: 0.0813 µM
- CC50 [21, 44]: 89.1 µM
- TGI ([21]; read-out: pTGI (converted)): 6.31 µM
- GI50 [22]: 0.0525 µM
- CC50 [22, 44]: 35.5 µM
- TGI ([22]; read-out: pTGI (converted)): 5.37 µM
- GI50 [23]: 1.38 µM
- CC50 [23, 44]: 44.7 µM
- TGI ([23]; read-out: pTGI (converted)): 15.5 µM
- GI50 [24]: 0.138 µM
- CC50 [24, 44]: 52.5 µM
- TGI ([24]; read-out: pTGI (converted)): 20.4 µM
- GI50 [25]: 0.0129 µM
- CC50 [25, 44]: 69.2 µM
- TGI ([25]; read-out: pTGI (converted)): 24 µM
- GI50 [26]: 0.0759 µM
- CC50 [26, 44]: 89.1 µM
- TGI ([26]; read-out: pTGI (converted)): 39.8 µM
- GI50 [27]: 9.55 µM
- CC50 [27, 44]: 58.9 µM
- TGI ([27]; read-out: pTGI (converted)): 23.4 µM
- CC50 [28]: 21.4 µM
- GI50 [29]: 3.89 µM
- LC50 [29]: 51.3 µM
- TGI ([29]; read-out: pTGI (converted)): 19.1 µM
- GI50 [30]: 10.5 µM
- LC50 [30]: 52.5 µM
- TGI ([30]; read-out: pTGI (converted)): 23.4 µM
- GI50 [31]: 1.23 µM
- LC50 (concentration killing 50% of cells) [31]: 50.1 µM
- TGI ([31]; read-out: pTGI (converted)): 17.8 µM
- GI50 [32]: 5.62 µM
- LC50 (50% lethal concentration) [32]: 42.7 µM
- TGI ([32]; read-out: pTGI (converted)): 19.1 µM
- GI50 [33]: 0.871 µM
- LC50 [33]: 46.8 µM
- TGI ([33]; read-out: pTGI (converted)): 15.1 µM
- GI50 [34]: 0.0447 µM
- CC50 [34, 44]: 89.1 µM
- TGI ([34]; read-out: pTGI (converted)): 16.6 µM
- GI50 ([35]; OVCAR-8): 4.27 µM
- CC50 ([35]; OVCAR-8, read-out: pLC50 (the source's name) (converted)): 89.1 µM
- TGI ([35]; OVCAR-8, read-out: pTGI (converted)): 39.8 µM
- GI50 [36]: 0.0141 µM
- CC50 [36, 44]: 41.7 µM
- TGI ([36]; read-out: pTGI (converted)): 13.8 µM
- GI50 ([37]; OVCAR-4): 8.51 µM
- CC50 ([37]; OVCAR-4, read-out: pLC50 (the source's name) (converted)): 56.2 µM
- TGI ([37]; OVCAR-4, read-out: pTGI (converted)): 24 µM
- GI50 [38]: 0.407 µM
- CC50 [38, 44]: 35.5 µM
- TGI ([38]; read-out: pTGI (converted)): 13.5 µM
- GI50 [39]: 2.29 µM
- CC50 [39, 44]: 43.7 µM
- TGI ([39]; read-out: pTGI (converted)): 17 µM
- GI50 [40]: 16.2 µM
- CC50 [40, 44]: 89.1 µM
- TGI ([40]; read-out: pTGI (converted)): 60.3 µM
- GI50 [41]: 1.62 µM
- CC50 [41, 44]: 45.7 µM
- TGI ([41]; read-out: pTGI (converted)): 13.2 µM
- GI50 [42]: 5.62 µM
- CC50 [42, 44]: 42.7 µM
- TGI ([42]; read-out: pTGI (converted)): 17.8 µM
- GI50 ([43]; UACC-257): 0.0389 µM
- CC50 ([43]; UACC-257, read-out: pLC50 (the source's name) (converted)): 64.6 µM
- TGI ([43]; UACC-257, read-out: pTGI (converted)): 25.1 µM
